The chains are these.
B1: tRNA (parent)
chain: GUUCCGUUGGCGUAAUGGUAACGCGUCUCCCUCCUAAGGAGAAGACUGCGGGUUCGAGUCCCGUACGGAACG

This sample holds only a part of the variants without activity.

The variants in the data set derive from B1. Kind of data set: yeast fitness relative to wild type (ratio to wild type); higher = fitter; tRNA-Arg(CCU), competitive growth, 37 C, YPD. The gist of the method:
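Start and end populations of a pooled competition were compared by 100-nucleotide paired-end sequencing of gene amplicons. The Saccharomyces cerevisiae strains carried tRNA-Arg(CCU) gene variants at the native genomic locus, synthesised with a 3% per-site mutation rate at 69 sites, and competed in YPD at 37°C for 24 hours in six parallel replicates. Darwinian fitness relative to wild type was based on the change in genotype frequencies. Genotypes required ≥ 100 starting reads, and estimates < 0.5 were set to 0.5.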
With C24G C60A, the yeast fitness was determined as 0.576.
With G25C C30A the figure was 0.792; with C24G C31G, 0.773; with C24A G39A, 0.66.
Next, C24U C29A C33U: no more than 0.5.
G25A U32C: the yeast fitness amounted to 0.832.
Next, C24A C30U A45G A57U: 0.6; C24G C29G G48A: no more than 0.5; G25A A43U C61A: 0.765.
With G25U A36U G56C A65C G67A the figure was no more than 0.5.
Next, C24G C34G A70C: no more than 0.5; C24A U59A C61U: 0.567.
Regarding C24A C27U A40U A57C, the yeast fitness amounted to 0.512.
Next, G25C U28C A69U: 0.532.
In the case of C24G G41A, the yeast fitness was 0.619.
With C24U A42U G52C, the yeast fitness was determined as 0.578.
With G25C A37U the figure was 0.56; with G25A C29U C31G C55U G67C, no more than 0.5.
Next, C24A C33G A40C C55U: 0.888.
For G25C U26G C60U C62G U64A A69U, the yeast fitness is no more than 0.5.
With C24G C55G C62U the figure was no more than 0.5; with C24U U28C G48A C61G, no more than 0.5; with C24U U28C A40C G68C, no more than 0.5.
Next, G25A C30A C34A C49A C62G C66U A70G: 0.712; C24U C30U: 0.744.
With C24U A45G A69U the figure was 0.888; with C24U C33G U59C U64A, 0.686; with C24U G25A C30U, 0.684.
As to C24G U64A C66A, the yeast fitness is no more than 0.5.
With G25A G48A A70U the figure was 0.81; with G25C C34U, 0.558; with G25C C61U, 1.1.
Next, C24A C27A U28A C55G: no more than 0.5.
Next, C24G G50C A70G: no more than 0.5; C24U C30G A45C C61G: 0.568; C24U A37G A70U: 0.536.
C24U C55U: the yeast fitness is 0.854.
With C24U C55G the figure was 0.638; with C24G C29U G51C C66U, no more than 0.5.
In the case of U26A A40U A65C, the yeast fitness was 0.662.
With C24U U47A G48C U54G A65C the figure was no more than 0.5; with C24U G41C, 0.847; with C24G C66G G68C, no more than 0.5.
Next, C24G C29U C49U: no more than 0.5; C24U A36U C46G C62A A69C: no more than 0.5; C24U G67A: 0.913.
With G25A U35C A43G the figure was no more than 0.5; with C24U A36C A43U C61U, no more than 0.5; with C24U C49U U59G G67U, no more than 0.5.
As to C24G G39A A70C, the yeast fitness was no more than 0.5.
With G25A C34A A36C the figure was 0.587.
In the case of C24G C34G U47A C49A A65G, the yeast fitness was no more than 0.5.
With C24U C46A A57G the figure was 0.749.
With C24G U26A G41C C66U the figure was 0.608.
With C24G C27G C62A the figure was 0.622.
Regarding C24U C30G C46G G52A G58A, the yeast fitness amounted to 0.559.
With C24G G38A G44C the figure was no more than 0.5.
Next, C24G U59A A70U: no more than 0.5.
Next, C24U C46A C62A A69C: 0.573; G25A C31G A45U C61U: 0.727; C24A U64C: 0.706.
Regarding C24G A37G U47C U59A G67A, the yeast fitness is no more than 0.5.
With G25A C29A C46G G51A the figure was no more than 0.5.
Next, C24G A43G U47A U53A: no more than 0.5.
Next, C24G C49G G68U: no more than 0.5.
Turning to G25A A42U A57G, the yeast fitness was no more than 0.5.
Next, G25C C34U A40G U54A A65G: 0.582; C24G A45U U54A: no more than 0.5; C24U G44A C60U C62A: no more than 0.5.
With C24A U59G C62U, the yeast fitness is no more than 0.5.
Next, C24U U32A G38A A57U G68U: no more than 0.5; G25A U28C: 0.891; C24U C49G G63A A69C: no more than 0.5.
With G25C C30U C61G the figure was 0.526.
With G25A C29U G51C A70U the figure was no more than 0.5; with C24G U35A A40C G52A C60A C61G, no more than 0.5; with C24U C29G C31U U64A, no more than 0.5.
Take C24U C46A A69G: the yeast fitness is 0.996.
Take G25A U28A C61U G67C: the yeast fitness is no more than 0.5.
Next, C24G C55G C66U: no more than 0.5; C24G U32C A42G: 0.574; G25C C33G C61G: no more than 0.5.
Next, C24G G41C G68C: 0.592.
Next, C24A C30U: 0.538; C24U C60U: 0.797.
Turning to G25C G48A C60G, the yeast fitness was no more than 0.5.
As to G25A A43C U59C, the yeast fitness worked out at 0.71.
With C24U G39A A65U the figure was 0.528; with U26A C27A C31U, no more than 0.5.
With G25C A43G C61U the figure was 0.623; with G25C C33U C49A U53A G67A, no more than 0.5.
Next, G25C A42G G68A: 0.621; C24U U54G: 0.577.
Turning to C24A C31U U53A, the yeast fitness was determined as 0.786.
With C24U G41A C62A A69U the figure was no more than 0.5; with C24A G68C, 0.643; with C24U G48A G51A, 0.665.
With C24U A42C the figure was 0.994; with G25A C30G C34A C49G, no more than 0.5.
As for C24G C27A U32C U64A, the yeast fitness is no more than 0.5.
With G25A C31U G38C U54C the figure was 0.654; with C24G C34G A36G U53A, no more than 0.5.
For the variant C24A C29G U54A, the yeast fitness worked out at 0.568.
For C24U C49G G56C G58A G67A, the yeast fitness was no more than 0.5.
With C24A U26C the figure was 0.678; with C24G C62U A65G, 0.558.
Next, C24G C30G C34G A70G: no more than 0.5; G25C C46U G50C: no more than 0.5; G25C C31G C34G G41A C61U A69U: no more than 0.5.
With C24G A36G A65U G68C the figure was no more than 0.5; with G25C U59A, 0.804; with C24U A45C A69C, 0.619.
As for C24U U32C C46A A70U, the yeast fitness turned out to be 0.65.
Take C24G U54G G63A: the yeast fitness was determined as 0.553.
Next, C24U U53A C55A: 0.65; C24U A37G A45U C55U: 0.708.
With C24G U35G G48C C66U the figure was no more than 0.5; with G25A A37C A69U, 0.684; with C24U A45C G63A, 0.601.
For U26A A70U, the yeast fitness was 0.876.
In the case of U26A A43U, the yeast fitness was determined as 0.937.
With C24U C27G U32C A65U the figure was no more than 0.5; with G25A G58C A65G, 1.04.
Next, G25A A40G: 0.972.
With C24A C34U A43U C49G C62G the figure was no more than 0.5; with C24G G44A C46U U53C C62U, no more than 0.5; with C24U C30G G51A C60U G67A, no more than 0.5.
As to G25A G41A G52C, the yeast fitness was no more than 0.5.
With C24A C33U C62U the figure was no more than 0.5.
Next, G25A C29U C60A: 0.728; U26A A37G C66A: no more than 0.5; G25A U26A: 0.839.
With C24G C31U C34U C49U A69C the figure was no more than 0.5; with G25C C29A G52A A65G, no more than 0.5; with C24G G44A C46U U53C, no more than 0.5.
As to G25A C31U U47G C55A A57G A65C A70C, the yeast fitness was no more than 0.5.
Take G25C C31G G51C A65U: the yeast fitness is no more than 0.5.
With G25C C31U A69U, the yeast fitness came to 0.77.
With G25C G41C C46U the figure was 0.579; with G25A G50C, 0.929.
With G25A A70C the figure was 1.05; with C24G A37U C49U U59A, no more than 0.5.
With C24U G52A G56A, the yeast fitness turned out to be 0.703.
Next, G25C C27G C30G C60A: no more than 0.5; C24U U26C G58A: 1.01.
With C24G C34U A45C the figure was no more than 0.5; with G25C A57U, 0.659; with C24U C30U A57C, no more than 0.5.
Next, C24G C49G G67A A69C: 0.521; G25A C31A G44C: 0.597.
G25C C29G C33U G39U A57U: the yeast fitness is no more than 0.5.
With G25C C31U C46U the figure was 0.684; with C24A C27A U28A G67U, no more than 0.5; with C24G A40G C66U, 0.515.
Next, C24G A36U A65G: no more than 0.5.
With C24U A45C U47A G63A the figure was no more than 0.5; with C24G C49U C55G G58A, 0.764.
As for G25C G51A U54A, the yeast fitness was 0.507.
Consider G25A C30A, for which the yeast fitness stood at 0.836.
With G25A C30G the figure was 0.636; with C24U G38A, 0.819.
Turning to C24A U32C C62U, the yeast fitness is no more than 0.5.
Consider C24G A42C C60U U64A, for which the yeast fitness stood at 0.562.
Next, C24U G39C A70G: no more than 0.5; C24U U32G A40U U64G A65G: no more than 0.5; G25A C49A G68C: no more than 0.5.
Next, C24G G50A C55U A69C A70U: no more than 0.5.
